Square brackets hold non-standard residues; d marks the D form. Peptide text beside a SMILES is read from it. Sar = CNCC(=O)O
Tests used:
[1] = organism: Rattus norvegicus; assay: Compound was tested for agonist activity in rat isolated uterus assay; type: functional
Method in brief: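 Uteri from diethylstilbestrol-primed female Sprague-Dawley rats (150-250 g). Peptides were stored lyophilized at -20 °C, with 1 mg/mL stock solutions made weekly and assay dilutions made daily. Tissue was challenged every 12 min. Agonist activity is expressed relative to ANG II = 100%, as mean ± SEM with the number of animals.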

[2] = organism: Rattus norvegicus; assay: Compound was tested for antagonist activity in rat isolated uterus assay; pA2 is the negative logarithm of the concentration of antagonist that reduces the response to an ED50 dose of angiotensin II to the response to half the ED50 dose; type: functional; conditions: read-out: pA2 (converted)
Method in brief: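 Isolated uterus from diethylstilbestrol-primed female Sprague-Dawley rats (150-250 g), challenged every 12 min. Antagonist was given 2 min before an ED50 dose of ANG II. Where antagonism appeared non-competitive, each tissue received a single "pA2 dose" and the ANG II response was measured after 2 min (mean of four determinations). Otherwise values are mean ± SEM (number of animals).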

Structure (SMILES) | Activity [1] [%] | Kb [2] [nM]
CC[C@H](C)[C@H](NC(=O)[C@H](Cc1ccc(OC)cc1)NC(=O)[C@@H](NC(=O)[C@H](CCCN=C(N)N)NC(=O)CNC)C(C)C)C(=O)N[C@@H](Cc1c[nH]cn1)C(=O)N1CCC[C@H]1C(=O)N[C@@H](Cc1ccccc1)C(=O)O | <0.1 | 7.94
CC[C@H](C)[C@H](NC(=O)[C@H](Cc1ccc(O)cc1)NC(=O)[C@@H](NC(=O)[C@@H](N)CCCN=C(N)N)C(C)C)C(=O)N[C@@H](Cc1c[nH]cn1)C(=O)N1CCC[C@H]1C(=O)N[C@@H](Cc1c[nH]c2ccccc12)C(=O)O | <0.1 | 200
CC[C@H](C)[C@H](NC(=O)[C@@H]1CCCN1C(=O)[C@H](Cc1c[nH]cn1)NC(=O)[C@@H](NC(=O)[C@H](Cc1ccc(OC)cc1)NC(=O)[C@@H](NC(=O)[C@H](CCCN=C(N)N)NC(=O)CNC)C(C)C)[C@@H](C)CC)C(=O)O | <0.1 | 63.1
CC[C@H](C)[C@H](NC(=O)[C@H](Cc1ccc(OC)cc1)NC(=O)[C@@H](NC(=O)[C@@H](N)CCCN=C(N)N)C(C)C)C(=O)N[C@@H](Cc1c[nH]cn1)C(=O)N1CCC[C@H]1C(=O)N[C@@H](Cc1ccccc1)C(=O)O | <0.1 | > 1000
CC[C@H](C)[C@H](NC(=O)[C@H](Cc1ccc(OC)cc1)NC(=O)[C@@H](NC(=O)[C@H](CCCN=C(N)N)NC(=O)CNC)C(C)C)C(=O)N[C@@H](Cc1c[nH]cn1)C(=O)N1CCC[C@H]1C(=O)N[C@@H](Cc1c[nH]c2ccccc12)C(=O)O | <0.1 | 79.4
CC[C@H](C)[C@H](NC(=O)[C@H](Cc1ccc(OC)cc1)NC(=O)[C@@H](NC(=O)[C@@H](N)CCCN=C(N)N)C(C)C)C(=O)N[C@@H](Cc1c[nH]cn1)C(=O)N1CCC[C@H]1C(=O)N[C@@H](Cc1c[nH]c2ccccc12)C(=O)O | <0.1 | > 1000
CC[C@H](C)[C@H](NC(=O)[C@@H]1CCCN1C(=O)[C@H](Cc1c[nH]cn1)NC(=O)[C@@H](NC(=O)[C@H](Cc1ccc(OC)cc1)NC(=O)[C@@H](NC(=O)[C@@H](N)CCCN=C(N)N)C(C)C)[C@@H](C)CC)C(=O)O | <0.1 | > 1000
CC[C@H](C)[C@H](NC(=O)[C@H](Cc1ccc(O)cc1)NC(=O)[C@@H](NC(=O)[C@H](CCCN=C(N)N)NC(=O)CNC)C(C)C)C(=O)N[C@@H](Cc1c[nH]cn1)C(=O)N1CCC[C@H]1C(=O)N[C@@H](Cc1c[nH]c2ccccc12)C(=O)O | <0.1 | 20
CC[C@H](C)[C@H](NC(=O)[C@@H]1CCCN1C(=O)[C@H](Cc1c[nH]cn1)NC(=O)[C@@H](NC(=O)[C@H](Cc1ccc(O)cc1)NC(=O)[C@@H](NC(=O)[C@H](CCCN=C(N)N)NC(=O)CNC)C(C)C)[C@@H](C)CC)C(=O)O | <0.1 | 2
CC[C@H](C)[C@H](NC(=O)[C@H](Cc1c[nH]c2ccccc12)NC(=O)[C@@H](NC(=O)[C@@H](N)CCCN=C(N)N)C(C)C)C(=O)N[C@@H](Cc1c[nH]cn1)C(=O)N1CCC[C@H]1C(=O)N[C@@H](Cc1ccccc1)C(=O)O (H-RVWIHPF-OH) | <0.1 | > 1000
CC[C@H](C)[C@H](NC(=O)[C@@H]1CCCN1C(=O)[C@H](Cc1c[nH]cn1)NC(=O)[C@@H](NC(=O)[C@H](Cc1c[nH]c2ccccc12)NC(=O)[C@@H](NC(=O)[C@@H](N)CCCN=C(N)N)C(C)C)[C@@H](C)CC)C(=O)O (H-RVWIHPI-OH) | <0.1 | > 1000
CC[C@H](C)[C@H](NC(=O)[C@H](Cc1c[nH]c2ccccc12)NC(=O)[C@@H](NC(=O)[C@H](CCCN=C(N)N)NC(=O)CNC)C(C)C)C(=O)N[C@@H](Cc1c[nH]cn1)C(=O)N1CCC[C@H]1C(=O)N[C@@H](Cc1ccccc1)C(=O)O (H-[Sar]RVWIHPF-OH) | <0.1 | > 1000
